From article PMC3907283 (Nature, 2013)

Columns and labels:
[1] = system: Swi6; experiment: Swi6 self-association by sedimentation equilibrium/velocity AUC; assay type: binding, S. pombe; details: AUC, Supplementary Fig. 6
[2] = system: H3K9me3 tail peptide; experiment: H3 tail peptide binding; details: Supplementary Fig. 5
Summary of the method: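 Intrinsic Trp fluorescence (W104 in aromatic cage): 200nM Swi6 in 20mM HEPES pH 7.5, 150mM KCl, 1 mM DTT, titrated with H3 peptide (residues 1–18), K9 trimethylated or unmethylated. 10min at 30°C, excitation 295 nm, emission read at 330 nm. Kd from 1:1 binding fit, averaged over three independent data sets.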

[3] = system: H3K9me3 nucleosomes; experiment: Nucleosome binding by fluorescence anisotropy/polarization; parameters: species or system Xenopus laevis
Summary of the method: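 Core nucleosomes assembled from recombinant Xenopus histones on 147 bp 601 DNA, one end 6-carboxyfluorescein-labelled; H3K9me3 mimicked by methyl-lysine analog (H3KC9me3). 5-10 nM nucleosomes titrated with Swi6 in 20mM HEPES pH 7.5, 150mM KCl, 1 mM DTT, 0.01% NP40; 30 min at 24°C; FP at λex 480/λem 530nm. Fit to a two-step model giving Kd1 (Swi6–nucleosome) and Kd2 (scaffolded Swi6–Swi6); n ≥ 3, s.e.m.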

[4] = target: T1, Swi6 (Schizosaccharomyces pombe, UniProt P40381); experiment: Swi6 self-association by sedimentation equilibrium/velocity AUC; assay type: binding, S. pombe; details: AUC
T1 sequence (P40381 1-328): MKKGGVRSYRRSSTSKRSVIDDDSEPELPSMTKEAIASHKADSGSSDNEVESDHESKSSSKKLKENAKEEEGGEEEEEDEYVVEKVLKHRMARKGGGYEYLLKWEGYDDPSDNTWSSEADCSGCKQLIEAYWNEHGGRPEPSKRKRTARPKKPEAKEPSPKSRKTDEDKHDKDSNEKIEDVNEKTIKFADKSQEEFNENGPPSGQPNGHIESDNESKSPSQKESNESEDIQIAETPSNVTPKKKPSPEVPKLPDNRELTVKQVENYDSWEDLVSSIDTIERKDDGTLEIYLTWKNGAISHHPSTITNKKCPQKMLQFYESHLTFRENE

[5] = target: Swi6 (Schizosaccharomyces pombe, UniProt P40381, C121S/C124S/C310S); experiment: as above; assay type: binding, S. pombe; details: all three native cysteines mutated to serines; Supplementary Fig. 5
Swi6 (Schizosaccharomyces pombe, UniProt P40381, C121S/C124S/C310S), sequence (P40381 whole entry C121S/C124S/C310S): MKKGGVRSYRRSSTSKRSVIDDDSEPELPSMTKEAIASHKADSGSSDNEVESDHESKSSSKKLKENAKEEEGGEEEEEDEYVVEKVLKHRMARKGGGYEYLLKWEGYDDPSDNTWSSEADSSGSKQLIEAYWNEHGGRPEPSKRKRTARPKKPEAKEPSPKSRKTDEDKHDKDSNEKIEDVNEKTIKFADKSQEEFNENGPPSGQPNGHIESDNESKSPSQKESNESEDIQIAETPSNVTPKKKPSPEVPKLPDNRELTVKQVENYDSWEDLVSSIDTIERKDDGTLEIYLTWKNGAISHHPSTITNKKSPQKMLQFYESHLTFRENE

[6] = system: Swi6; experiment: SV AUC weighted average sedimentation coefficient; assay type: binding, S. pombe; details: [Swi6^WT] = 20μM
[7] = target: H3K9me3 tail peptide (UniProt P68431); experiment: other fluorescence titration + fluorescence polarisation
[8] = system: Swi6; experiment: Swi6 protein levels in vivo; assay type: cell-based, S. pombe; details: silencing strains; Supplementary Fig. 9
Summary of the method: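 Detection with rabbit polyclonal antibodies raised against recombinant Swi6.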

[9] = system: ura4+ reporter gene inserted at the pericentromeric imr region; experiment: ura4+ reporter silencing assay; assay type: cell-based, S. pombe; details: 5-FOA medium, 30°C, 2-3 days; Fig. 4d
Summary of the method: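 Strains grown overnight to saturation, adjusted to OD600 of 1 for the most concentrated spot, then 5-fold serial dilutions plated on non-selective YS and on 5-FOA (2 grams/liter) media.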

[10] = target: the molecule itself; experiment: AUC
[11] = target: the molecule itself; experiment: AUC; remark: listed apart in the source

## Swi6-CFP: Swi6 with the CFP tag moved to the C-terminus
[1]
  sedimentation coefficient compared to CFP-Swi6 (in words): lower sedimentation coefficient

## Swi6^WT: major S. pombe HP1 protein, Swi6, wild type
[2]
  effect of mutating native cysteines on H3 peptide binding: destabilized oligomerization, H3 peptide binding
[3]; Supplementary Fig. 5
  effect of mutating native cysteines on nucleosome binding: destabilized oligomerization, H3 peptide binding, and nucleosome binding
[4]; SE and SV global analysis, 8°C, RB: 20mM HEPES pH 7.5, 150mM KCl, 1 mM DTT
  1/Kobsiso, isodesmic self-association of Swi6 dimers (chain elongation): ~70 µM
[4]; saturating methylated H3 tail peptide, Supplementary Fig. 4
  Swi6 dimerization with saturating methylated H3 tail peptide: weakened
[5]
  effect of mutating native cysteines on oligomerization: destabilized oligomerization
[6]
  sedimentation coefficient, tetramer (S4): ~ 5.2 S

B1: Swi6^LoopX (natural protein)
chain: MKKGGVRSYRRSSTSKRSVIDDDSEPELPSMTKEAIASHKADSGSSDNEVESDHESKSSSKKLKENAKEEEGGEEEEEDEYVVEKVLKHRMAAAGGGYEYLLKWEGYDDPSDNTWSSEADCSGCKQLIEAYWNEHGGRPEPSKRKRTARPKKPEAKEPSPKSRKTDEDKHDKDSNEKIEDVNEKTIKFADKSQEEFNENGPPSGQPNGHIESDNESKSPSQKESNESEDIQIAETPSNVTPKKKPSPEVPKLPDNRELTVKQVENYDSWEDLVSSIDTIERKDDGTLEIYLTWKNGAISHHPSTITNKKCPQKMLQFYESHLTFRENE
[7]
  fold stronger binding than Swi6^WT: 6 fold
[8]
  Swi6 protein levels: not due to reductions in protein levels
[3]; fluorescence anisotropy, Fig. 4a and Supplementary Fig. 8
  discrimination for the methyl mark in nucleosome binding: discrimination for the methyl mark was maintained
[9]
  silencing of ura4+ reporter: defects in silencing that are comparable to the swi6+ deletion strain

B2: Swi6^WT (natural protein, S. pombe, UniProt P40381 1-328, looked up)
chain: MKKGGVRSYRRSSTSKRSVIDDDSEPELPSMTKEAIASHKADSGSSDNEVESDHESKSSSKKLKENAKEEEGGEEEEEDEYVVEKVLKHRMARKGGGYEYLLKWEGYDDPSDNTWSSEADCSGCKQLIEAYWNEHGGRPEPSKRKRTARPKKPEAKEPSPKSRKTDEDKHDKDSNEKIEDVNEKTIKFADKSQEEFNENGPPSGQPNGHIESDNESKSPSQKESNESEDIQIAETPSNVTPKKKPSPEVPKLPDNRELTVKQVENYDSWEDLVSSIDTIERKDDGTLEIYLTWKNGAISHHPSTITNKKCPQKMLQFYESHLTFRENE
[10]
  Kd: < 1 nM

B3: CFP-Swi6 (natural protein, S. pombe, UniProt P40381 1-328, looked up)
chain: MKKGGVRSYRRSSTSKRSVIDDDSEPELPSMTKEAIASHKADSGSSDNEVESDHESKSSSKKLKENAKEEEGGEEEEEDEYVVEKVLKHRMARKGGGYEYLLKWEGYDDPSDNTWSSEADCSGCKQLIEAYWNEHGGRPEPSKRKRTARPKKPEAKEPSPKSRKTDEDKHDKDSNEKIEDVNEKTIKFADKSQEEFNENGPPSGQPNGHIESDNESKSPSQKESNESEDIQIAETPSNVTPKKKPSPEVPKLPDNRELTVKQVENYDSWEDLVSSIDTIERKDDGTLEIYLTWKNGAISHHPSTITNKKCPQKMLQFYESHLTFRENE
[11]
  fold weaker dimer than Swi6^WT: ~10 fold
